Data: ChEMBL document CHEMBL1126705, “16 beta-([18F]fluoro)estrogens: systematic investigation of a new series of fluorine-18-labeled estrogens as potential imaging agents for estrogen-receptor-positive breast tumors” (J Med Chem, 1993)

Assays:
[1] = target: T1, Sex hormone-binding globulin (Homo sapiens) (UniProt P04278); assay: Relative binding affinity against sex steroid binding protein (SBP)
T1 sequence (whole entry): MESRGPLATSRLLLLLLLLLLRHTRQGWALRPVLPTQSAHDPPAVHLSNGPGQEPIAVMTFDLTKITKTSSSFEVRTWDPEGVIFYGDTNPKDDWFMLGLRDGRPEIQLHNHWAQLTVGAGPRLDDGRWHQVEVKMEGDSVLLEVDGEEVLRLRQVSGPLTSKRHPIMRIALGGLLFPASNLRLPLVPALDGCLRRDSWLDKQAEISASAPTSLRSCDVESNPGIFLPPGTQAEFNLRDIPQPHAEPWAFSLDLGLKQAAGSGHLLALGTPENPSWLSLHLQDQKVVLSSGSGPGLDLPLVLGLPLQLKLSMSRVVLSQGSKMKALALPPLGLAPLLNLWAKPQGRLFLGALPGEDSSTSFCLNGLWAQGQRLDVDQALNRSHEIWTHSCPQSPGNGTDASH

Rattus norvegicus [2] = assay: Tested in vivo for the biodistribution in rat bone after 3 hours following an intravenous dose of 50 microCi of drug in 10%ethanol saline; format: ADME, organism-based, Bone element
How it was run: (§1)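 Ether-anesthetized 25-day-old female Sprague-Dawley rats (~40–53 g) got the [18F] tracer in 10% ethanol saline via femoral vein. Rats were decapitated at 1 or 3 h, and blood and organs were weighed and gamma-counted. Values are % injected dose/g as mean ± SD, n = 5 per time point.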

Rattus norvegicus [3] = assay: Tested in vivo for the biodistribution in blood of female rat after 3 hours following an intravenous dose of 50 microCi of drug in 10%ethanol saline; format: ADME, organism-based; how it was run: as §1
Rattus norvegicus [4] = assay: Tested in vivo for the biodistribution in rat uterus/blood at 1 hour after intravenous dose of 50 microCi of drug in 10%ethanol saline; format: ADME, organism-based
How it was run: (§2)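 Female Sprague-Dawley rats, 25 days old (~40–53 g), ether-anesthetized, given the 18F-labeled estrogen iv via femoral vein in 10% ethanol saline. […] Others were sacrificed by decapitation at 1 or 3 h. Blood and organs were excised, weighed and gamma counted as % injected dose/g, mean ± SD, typically n = 5 (4–6).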

[5] = Partition coefficient (logP); format: physicochemical; conditions: octanol/water
How it was run: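 Octanol/water log P estimated from log k'w measured by reversed-phase HPLC (Minick method) on a C8 silica column.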

Rattus norvegicus [6] = assay: Tested in vivo for the biodistribution in rat liver at 1 hour after intravenous dose of 50 microCi of drug in 10%ethanol saline; format: ADME, organism-based
How it was run: (§3)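 Immature (25-day-old) female Sprague-Dawley rats, ether-anesthetized, given the fluorine-18-labeled estrogen by femoral vein injection in 10% ethanol saline. […] Other groups were killed by decapitation at 1 or 3 h. Blood and organs were weighed and gamma-counted. Data are % injected dose/g, mean ± SD, typically n = 5 per group.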

Rattus norvegicus [7] = assay: Tested in vivo for the biodistribution in rat thymus at 1 hour after intravenous dose of 50 microCi of the drug and 15 ug of estradiol; format: ADME, organism-based; how it was run: as §3
Rattus norvegicus [8] = assay: Tested in vivo for the biodistribution in rat ovaries at 1 hour after intravenous dose of 50 microCi of drug in 10%ethanol saline; format: ADME, organism-based, Female gonad; how it was run: as §3
Rattus norvegicus [9] = assay: Tested in vivo for the biodistribution in rat muscle after 3 hours following an intravenous dose of 50 microCi of drug in 10%ethanol saline; format: ADME, organism-based, Muscle tissue; how it was run: as §3
Rattus norvegicus [10] = assay: Tested in vivo for the biodistribution in blood of female rat at 1 hour after intravenous dose of 50 microCi of the drug and 15 u g of estradiol; format: ADME, organism-based
Rattus norvegicus [11] = assay: Tested in vivo for the biodistribution in rat thymus at 1 hour after intravenous dose of 50 microCi of drug in 10%ethanol saline; format: ADME, organism-based; how it was run: as §3
Rattus norvegicus [12] = assay: Tested in vivo for the biodistribution in rat fat at 1 hour after intravenous dose of 50 microCi of drug in 10%ethanol saline; format: ADME, organism-based, Adipose tissue; how it was run: as §1
Rattus norvegicus [13] = assay: Tested in vivo for the biodistribution in rat thymus after 3 hours following an intravenous dose of 50 microCi of drug in 10%ethanol saline; format: ADME, organism-based; how it was run: as §3
Rattus norvegicus [14] = assay: Tested in vivo for the biodistribution in rat muscle at 1 hour after intravenous dose of 50 microCi of the drug and 15 ug of estradiol; format: ADME, organism-based, Muscle tissue; how it was run: as §3
Rattus norvegicus [15] = assay: Tested in vivo for the biodistribution in rat bone at 1 hour after intravenous dose of 50 microCi of drug in 10%ethanol saline; format: ADME, organism-based, Bone element; how it was run: as §1
Rattus norvegicus [16] = assay: Tested in vivo for the biodistribution in rat uterus/muscle at 1 hour after intravenous dose of 50 microCi of drug in 10%ethanol saline; format: ADME, organism-based, Muscle tissue; how it was run: as §2
Rattus norvegicus [17] = assay: Tested in vivo for the biodistribution in rat uterus after 3 hours following an intravenous dose of 50 microCi of drug in 10%ethanol saline; format: ADME, organism-based; how it was run: as §3
Rattus norvegicus [18] = assay: Tested in vivo for the biodistribution in rat uterus at 1 hour after intravenous dose of 50 microCi of drug in 10%ethanol saline; format: ADME, organism-based; how it was run: as §2
Rattus norvegicus [19] = assay: Tested in vivo for the biodistribution in rat uterus/muscle after 3 hours following an intravenous dose of 50 microCi of drug in 10%ethanol saline; format: ADME, organism-based, Muscle tissue; how it was run: as §2
Rattus norvegicus [20] = assay: Tested in vivo for the biodistribution in rat kidney at 1 hour after intravenous dose of 50 microCi of drug in 10%ethanol saline; format: ADME, organism-based; how it was run: as §1
Rattus norvegicus [21] = assay: Tested in vivo for the biodistribution in rat uterus/muscle at 1 hour after intravenous dose of 50 microCi of the drug and 15 ug of estradiol; format: ADME, organism-based, Muscle tissue; how it was run: as §2
Rattus norvegicus [22] = assay: Tested in vivo for the biodistribution in rat liver after 3 hours following an intravenous dose of 50 microCi of drug in 10%ethanol saline; format: ADME, organism-based; how it was run: as §3
Rattus norvegicus [23] = assay: Tested in vivo for the biodistribution in rat uterus/blood at 1 hour after intravenous dose of 50 microCi of the drug and 15 ug of estradiol; format: ADME, organism-based; how it was run: as §2
Rattus norvegicus [24] = assay: Tested in vivo for the biodistribution in blood of female rat at 1 hour after intravenous dose of 50 microCi of drug in 10%ethanol saline; format: ADME, organism-based; how it was run: as §1
Rattus norvegicus [25] = assay: Tested in vivo for the biodistribution in rat uterus at 1 hour after intravenous dose of 50 microCi of the drug and 15 ug of estradiol; format: ADME, organism-based; how it was run: as §2
[26] = target: T2, Alpha-fetoprotein (Rattus norvegicus) (UniProt P02773); assay: Relative binding affinity for Alphafetoprotein
T2 sequence (whole entry): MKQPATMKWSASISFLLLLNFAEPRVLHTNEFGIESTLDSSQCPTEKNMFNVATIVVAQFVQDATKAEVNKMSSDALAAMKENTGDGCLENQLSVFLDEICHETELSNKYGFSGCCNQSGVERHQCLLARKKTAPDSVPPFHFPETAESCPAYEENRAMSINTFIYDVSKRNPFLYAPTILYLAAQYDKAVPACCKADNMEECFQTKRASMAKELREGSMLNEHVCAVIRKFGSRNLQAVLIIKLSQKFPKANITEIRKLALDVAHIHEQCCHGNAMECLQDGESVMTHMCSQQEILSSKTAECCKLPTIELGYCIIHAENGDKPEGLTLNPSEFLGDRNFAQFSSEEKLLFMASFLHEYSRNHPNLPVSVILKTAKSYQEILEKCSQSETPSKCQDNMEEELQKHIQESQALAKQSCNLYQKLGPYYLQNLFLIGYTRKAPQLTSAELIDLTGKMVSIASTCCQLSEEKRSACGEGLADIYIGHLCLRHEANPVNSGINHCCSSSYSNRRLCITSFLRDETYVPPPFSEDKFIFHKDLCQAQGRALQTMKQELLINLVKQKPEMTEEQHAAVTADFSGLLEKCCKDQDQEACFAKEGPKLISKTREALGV

Rattus norvegicus [27] = assay: Tested in vivo for the biodistribution in rat fat at 1 hour after intravenous dose of 50 microCi of the drug and 15 ug of estradiol; format: ADME, organism-based, Adipose tissue
Rattus norvegicus [28] = assay: Tested in vivo for the biodistribution in rat uterus/blood after 3 hours following an intravenous dose of 50 microCi of drug in 10%ethanol saline; format: ADME, organism-based; how it was run: as §2
Rattus norvegicus [29] = assay: Tested in vivo for the biodistribution in rat kidney at 1 hour after intravenous dose of 50 microCi of the drug and 15 u g of estradiol; format: ADME, organism-based; how it was run: as §3
[30] = Tested in vivo for the biodistribution in rat fat after 3 hours following an intravenous dose of 50 microCi of drug in 10%ethanol saline; set-up: species or system Adipose tissue; how it was run: as §1
[31] = target: T3, Estrogen receptor (Rattus norvegicus) (UniProt P06211+Q62986)
Rattus norvegicus [32] = assay: Tested in vivo for the biodistribution in rat ovaries at 1 hour after intravenous dose of 50 microCi of the drug and 15 ug of estradiol; format: ADME, organism-based, Female gonad; how it was run: as §3
Rattus norvegicus [33] = assay: Tested in vivo for the biodistribution in rat bone at 1 hour after intravenous dose of 50 microCi of the drug and 15 ug of estradiol; format: ADME, organism-based, Bone element
Rattus norvegicus [34] = assay: Tested in vivo for the biodistribution in rat kidney after 3 hours following an intravenous dose of 50 microCi of drug in 10%ethanol saline; format: ADME, organism-based; how it was run: as §1
Rattus norvegicus [35] = assay: Tested in vivo for the biodistribution in rat muscle at 1 hour after intravenous dose of 50 microCi of drug in 10%ethanol saline; format: ADME, organism-based, Muscle tissue; how it was run: as §3
[36] = target: T3, Estrogen receptor (Rattus norvegicus); remark: listed apart in the source
Rattus norvegicus [37] = assay: Tested in vivo for the biodistribution in rat ovaries after 3 hours following an intravenous dose of 50 microCi of drug in 10%ethanol saline; format: ADME, organism-based, Female gonad; how it was run: as §3
Rattus norvegicus [38] = assay: Tested in vivo for the biodistribution in rat liver at 1 hour after intravenous dose of 50 microCi of the drug and 15 u g of estradiol; format: ADME, organism-based; how it was run: as §3

relative binding affinity (RBA) [1]: 0.087 | Injected (Rattus norvegicus [2]): 0.646% | Injected (Rattus norvegicus [3]): 0.117% | Injected (dose/g) (Rattus norvegicus [4]): 41.7% | logP [5]: 2.35 | Injected (Rattus norvegicus [6]): 1.178% | Injected (dose/g) (Rattus norvegicus [7]): 0.135% | Injected (Rattus norvegicus [8]): 2.466% | Injected (dose/g) (Rattus norvegicus [9]): 0.107% | Injected (Rattus norvegicus [10]): 0.184% | Injected (dose/g) (Rattus norvegicus [11]): 0.391% | Injected (Rattus norvegicus [12]): 0.516% | Injected (dose/g) (Rattus norvegicus [13]): 0.175% | Injected (Rattus norvegicus [14]): 0.149% | Injected (dose/g) (Rattus norvegicus [15]): 0.515% | Injected (dose/g) (Rattus norvegicus [16]): 25.57% | Injected (Rattus norvegicus [17]): 4.813% | Injected (dose/g) (Rattus norvegicus [18]): 6.12% | Injected (Rattus norvegicus [19]): 47.73% | Injected (Rattus norvegicus [20]): 0.946% | Injected (dose/g) (Rattus norvegicus [21]): 4.49% | Injected (dose/g) (Rattus norvegicus [22]): 0.893% | Injected (dose/g) (Rattus norvegicus [23]): 3.73% | Injected (Rattus norvegicus [24]): 0.148% | Injected (Rattus norvegicus [25]): 0.671% | relative binding affinity (RBA) [26]: 0.062 | Injected (Rattus norvegicus [27]): 0.338% | Injected (Rattus norvegicus [28]): 43.47% | Injected (dose/g) (Rattus norvegicus [29]): 0.579% | NSB [31]: 0.39 | Injected (Rattus norvegicus [32]): 0.417% | Injected (dose/g) (Rattus norvegicus [33]): 0.604% | Injected (Rattus norvegicus [34]): 0.429% | Injected (dose/g) (Rattus norvegicus [35]): 0.251% | BSI [36]: 34 | Injected (Rattus norvegicus [37]): 1.409% | Injected (Rattus norvegicus [38]): 1.397%
SMILES: CO[C@H]1C[C@]2(C)[C@@H](O)[C@@H](F)C[C@H]2[C@@H]2CCc3cc(O)ccc3[C@H]21
Injected [30]: 0.402%
